Laboratory results from ChEMBL document CHEMBL4613249, “Serendipitous Discovery of Leucine and Methionine Depletion Agents during the Search for Polyamine Transport Inhibitors” (J Med Chem, 2020).
Calls of active or inactive are those of the source. The rule behind the calls is not given here.

Key:
[1] = tested on: CHO-K1; assay: Cytotoxicity against CHOK1 cells assessed as effect on cell growth up to 6 uM measured after 48 hrs by MTS assay; type: cell-based, Cricetulus griseus; settings: chinese hamster, cho-k1, 48 h
[2] = tested on: L3.6pl; assay: Cytotoxicity against human L3.6PL cells assessed as reduction in cell viability measured after 72 hrs by MTS assay; type: cell-based
In short: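 L3.6pl cells, 500 cells/well in RPMI 1640 with 10% FBS and 250 μM aminoguanidine, plated overnight. Compound in PBS added, then 72 h at 37°C. MTS absorbance at 490 nm. IC50 is the dose giving 50% relative growth versus untreated control. Run twice in triplicate.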

[3] = tested on: L3.6pl; assay: Potentiation of 2 uM N-(anthracenylmethyl) homospermidine-induced toxicity in human L3.6PL cells assessed as increase in Ant-44-induced reduction in cell growth measured after 72 hrs in presence of amine oxidase suppressor aminoguanidine by MTS assay; type: functional, cell-based
In short: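 L3.6pl cells (500 cells/well) were pretreated 24 h with 250 μM aminoguanidine in PBS, then given Ant-44 (2 μM) with increasing compound for 72 h at 37°C. MTS growth was read, with EC50 relative to the Ant-44-only control.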

[4] = tested on: L3.6pl; assay: Effect on polyamine level in human L3.6PL cells assessed as putrescine level per mg protein in supernatant at 5 uM measured after 72 hrs in presence of amine oxidase suppressor aminoguanidine by LCMS analysis (reference value: 977 +/- 522 pmol/mg); type: functional
[5] = tested on: L3.6pl; assay: Effect on polyamine level in human L3.6PL cells assessed as acetyl spermidine level per mg protein in supernatant at 5 uM measured after 72 hrs in presence of amine oxidase suppressor aminoguanidine by LCMS analysis (reference value: 1936 +/- 1365 pmol/mg); type: functional
[6] = tested on: L3.6pl; assay: Effect on polyamine level in human L3.6PL cells assessed as agmatine level per mg protein in supernatant at 5 uM measured after 72 hrs in presence of amine oxidase suppressor aminoguanidine by LCMS analysis (reference value: 101 pmol/mg); type: functional
[7] = tested on: L3.6pl; assay: Effect on polyamine level in human L3.6PL cells assessed as ornithine level per mg protein in supernatant at 2 uM measured after 72 hrs in presence of amine oxidase suppressor aminoguanidine by LCMS analysis (reference value: 10588 +/- 3212 pmol/mg); type: functional
[8] = tested on: L3.6pl; assay: Effect on polyamine level in human L3.6PL cells assessed as decrease in intracellular spermine level at 7 uM measured after 72 hrs in presence of amine oxidase suppressor aminoguanidine by LCMS analysis relative to control; type: functional; design: scale not given: the % may be the effect or the level left
In short: (§1)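 L3.6pl cells, 50,000 cells/mL in 10 mL per Petri dish with 1 mM aminoguanidine, plated overnight. Dosed with compound at 2, 5 or 7 μM from PBS stocks, then 72 h at 37°C. Intracellular polyamines measured by N-dansylation and HPLC, in duplicate, as nmol/mg protein against a parallel untreated control.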

[9] = tested on: L3.6pl; assay: Effect on polyamine level in human L3.6PL cells assessed as intracellular putrescine level at 7 uM measured after 72 hrs in presence of amine oxidase suppressor aminoguanidine by LCMS analysis relative to control; type: functional; settings: in the assay text read “by N-dansylation and HPLC analysis” for “by LCMS analysis”; in short: as §1
[10] = target: Large neutral amino acids transporter small subunit 1 (Homo sapiens) (UniProt Q01650); assay: Inhibition of LAT1-mediated amino acid transport in human L3.6PL cells assessed as reduction in intracellular methionine level by measuring methionine level per mg protein in cell lysate at 2 uM measured after 72 hrs by LCMS analysis (reference value: 167 +/- 67 pmol/mg); type: cell-based
In short: (§2)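 L3.6pl cells (50,000 cells/mL, 10 mL, 1 mM aminoguanidine) were seeded in poly-lysine-treated 9 cm dishes and incubated overnight at 37°C. They were then dosed with compound at 2, 5 or 7 μM from PBS stocks (2, 5, 7 mM) and incubated 72 h. Runs were done in triplicate, with amino acid levels per mg protein.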

[11] = target: Large neutral amino acids transporter small subunit 1 (Homo sapiens) (UniProt Q01650); assay: Inhibition of LAT1-mediated amino acid transport in human L3.6PL cells assessed as reduction in intracellular methionine level measured after 72 hrs by LCMS analysis; type: cell-based; in short: as §2
[12] = target: Large neutral amino acids transporter small subunit 1 (Homo sapiens) (UniProt Q01650); assay: Inhibition of LAT1-mediated [3H]-leucine uptake in human L3.6PL cells measured after 2 mins by scintillation counting analysis; type: cell-based
[13] = Selectivity index, ratio of IC50 for cytotoxicity against CHO-MG cells assessed as reduction in cell viability after 48 hrs by MTS assay to IC50 for […] human L3.6PL cells assessed as reduction in cell viability after 48 hrs by MTS assay
In short: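 The ratio is of 48 h IC50 values from MTS growth assays. CHO K1/CHO-MG cells were plated at 1000 cells/well and L3.6pl at 500 cells/well, drug in PBS was added after overnight incubation, and absorbance was read at 490 nm. IC50 is 50% growth versus untreated control; runs were done twice in triplicate.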

[14] = target: Large neutral amino acids transporter small subunit 1 (Homo sapiens) (UniProt Q01650); assay: Induction of LAT1-mediated polyamine efflux in aminoguanidine pretreated human L3.6PL cells assessed as reduction in cell viability at 5 uM measured after 72 hrs in presence of spermine by MTS assay; type: cell-based
In short: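 L3.6pl cells pre-incubated 24 h with 250 μM aminoguanidine. Then given increasing compound plus putrescine, spermidine or spermine, each fixed at 1 or 5 μM, for 72 h at 37°C. Growth by MTS relative to untreated control.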

[15] = tested on: CHO-K1; assay: Induction of polyamine efflux in aminoguanidine pretreated CHOK1 cells assessed as reduction in cell viability measured after 72 hrs in presence of spermidine by MTS assay; type: ADME, cell-based, Cricetulus griseus; settings: chinese hamster, cho-k1, 72 h
[16] = tested on: CHO-K1; assay: Induction of polyamine efflux in aminoguanidine pretreated CHOK1 cells assessed as reduction in cell viability measured after 72 hrs in presence of spermine by MTS assay; type: ADME, cell-based, Cricetulus griseus; settings: chinese hamster, cho-k1, 72 h
[17] = tested on: CHO-MG; assay: Induction of polyamine efflux in aminoguanidine pretreated CHO-MG cells assessed as reduction in cell viability measured after 72 hrs in presence of spermidine by MTS assay; type: ADME, cell-based, Cricetulus griseus; settings: chinese hamster
[18] = tested on: CHO-MG; assay: Induction of polyamine efflux in aminoguanidine pretreated CHO-MG cells assessed as reduction in cell viability measured after 72 hrs in presence of spermine by MTS assay; type: ADME, cell-based, Cricetulus griseus; settings: chinese hamster
[19] = Toxicity in mouse at 1 mg/kg, ip measured over 24 hrs; type: organism-based; settings: in vivo
[20] = tested on: L3.6pl; assay: Effect on polyamine level in human L3.6PL cells assessed as decrease in intracellular putrescine level at 1 uM measured after 72 hrs in presence of amine oxidase suppressor aminoguanidine and Ant-44 by LCMS analysis; type: functional, cell-based
In short: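 L3.6pl cells dosed with Ant-44 fixed at 2 μM plus increasing compound for 72 h at 37°C. Intracellular polyamines and Ant-44 given as nmol/mg protein, in duplicate, with a parallel untreated control.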

[21] = target: Large neutral amino acids transporter small subunit 1 (Homo sapiens) (UniProt Q01650); assay: Induction of LAT1-mediated polyamine efflux in human L3.6PL cells assessed as increase in [3H]leucine efflux at 60 uM measured after 30 mins at 37 degC in presence of LAT1 inhibitor JPH-203 by scintillation counting method; type: cell-based
[22] = tested on: L3.6pl; assay: Effect on polyamine level in human L3.6PL cells assessed as glutamic acid level per mg protein in supernatant at 2 uM measured after 72 hrs in presence of amine oxidase suppressor aminoguanidine by LCMS analysis (reference value: 23412 +/- 3983 pmol/mg)

Chain of Large neutral amino acids transporter small subunit 1 (Homo sapiens) (Q01650 whole entry): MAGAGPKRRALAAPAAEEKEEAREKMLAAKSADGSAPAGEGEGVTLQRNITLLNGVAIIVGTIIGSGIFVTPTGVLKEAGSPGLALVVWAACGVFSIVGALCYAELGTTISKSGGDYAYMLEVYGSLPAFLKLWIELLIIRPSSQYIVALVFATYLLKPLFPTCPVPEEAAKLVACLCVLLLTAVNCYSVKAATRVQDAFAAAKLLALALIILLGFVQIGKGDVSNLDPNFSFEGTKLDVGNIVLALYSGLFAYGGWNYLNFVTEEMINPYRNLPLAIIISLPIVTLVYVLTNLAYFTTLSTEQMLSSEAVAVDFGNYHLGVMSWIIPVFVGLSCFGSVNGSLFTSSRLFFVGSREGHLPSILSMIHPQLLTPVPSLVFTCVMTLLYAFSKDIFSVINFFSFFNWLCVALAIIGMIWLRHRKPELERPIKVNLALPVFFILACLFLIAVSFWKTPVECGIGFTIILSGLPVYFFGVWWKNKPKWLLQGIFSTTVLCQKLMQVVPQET

- Activity [10]: 226 pmol/mg
- inhibition [11]: Dose-dependent effect
- inhibition [12]: inactive
- Activity [21]: inactive
Compound: CC(C)CCN1CCN([C@@H](CNCc2ccccc2)CC2CCCCC2)C[C@@H]1CC(C)C
- Activity [1]: Non-Toxic
- IC50 [2]: 5.9 µM
- EC50 [3]: 0.29 µM
- Activity [4]: 2224 pmol/mg
- Activity [5]: 1706 pmol/mg
- Activity [6]: 485 pmol/mg
- Activity [7]: 9249 pmol/mg
- Activity [8]: 30%
- Activity [9]: 83%
- Ratio IC50 [13]: 2
- Activity [14]: Active
- Activity [15]: Active
- Activity [16]: Active
- Activity [17]: Active
- Activity [18]: Active
- Activity [19]: Non-Toxic
- Activity [20]: Active
- Activity [22]: 20231 pmol/mg
